The campaign covered roughly 30,000 compounds. About 80 (0.3%) were called active.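 How the source made its calls: active means mutant and wild-type yeast strains alike exhibit over 30% growth inhibition; inconclusive means a strain exceeds 50% while the second remains under 30%; inactive means the rest.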 The list comes from a sample in which actives are over-represented; it also holds similar structures and randomly drawn compounds.

The nature of this assay: yeast growth toxicity, wild-type and mutant, primary screen, cytotoxicity control for eIF2B function restoration project, wild-type and eIF2Bepsilon R284H mutant, A595 (AID 685).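 Further: 0% = untreated cell controls and 100% = YPD media blanks without cells.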 The following applies: A595 turbidity, 16 h, stronger effect = higher value, screened at 25 µM (by protocol). In a few lines:
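system = S. cerevisiae wild-type or eIF2Bepsilon-R284H mutant strain | buffer or medium = YPD medium | dosing = one dose, 25 µM compound, 0.2% DMSO | schedule = 16 h at 30 °C | measured by = A595 turbidity | evaluation = growth inhibition (%) versus cell controls and blanks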

[1] abbreviates: S. cerevisiae eIF2Bepsilon-R284H mutant growth.

Regarding `Cc1ccc(N(CC(=O)Nc2cccc(N(C)S(C)(=O)=O)c2)S(C)(=O)=O)cc1`, the growth inhibition is 16.1% under setting [1] and 8.21% (inactive) (S. cerevisiae wild-type growth).
The like results for `O=C(O)CCC(=O)NCc1ccc(C(=O)O)cc1` were, in that order, 16.7% and 9.62% (inactive).
For `CC(C)(C)n1nnnc1C(c1ccc(F)cc1)N1CCN(Cc2ccc3c(c2)OCO3)CC1` (stereo not given) the same measures were -18.2% and 15% (inactive).
Take `COC(=O)c1sc(=S)n(-c2ccc(Cl)cc2)c1C`: the growth inhibition is 14.5% under setting [1] and 9.64% (inactive) (S. cerevisiae wild-type growth).
On to `COc1ccc(C)cc1S(=O)(=O)NCCc1ccccc1`, for which the growth inhibition reads like this: under setting [1], 12.9%; (S. cerevisiae wild-type growth) 4.64% (inactive).
The like results for `Cc1ccc(-c2noc(CSc3nnc(-c4ccncc4)n3-c3ccc(F)cc3)n2)cc1` were, in that order, 11.6% and 17.6% (inactive).
Regarding `CC(=NCc1ccco1)c1c(C(F)(F)F)[nH]n(-c2nc3ccccc3s2)c1=O`, the growth inhibition is, setting by setting: under setting [1], 7.61%; (S. cerevisiae wild-type growth) 34.2% (inactive).
The like results for `CCC(O)CNc1nc(-n2nc(C)cc2C)nc2sc3c(c12)CC(C)(C)OC3` (stereo not given) were, in that order, -4.55% and 4.83% (inactive).
The like results for `CCNC(=O)c1sccc1-n1cccc1` were, in that order, 12.9% and 8.21% (inactive).
For `O=C(CSCc1ccccc1)N1CCc2ccccc21` the same measures were 9.38% and 14.7% (inactive).
With `FC(F)(F)c1nnc2ccc(N3CCN(c4ccccc4)CC3)nn12`, the growth inhibition is 9.68% under setting [1] and 11.8% (inactive) (S. cerevisiae wild-type growth).
The like results for `CCOCCCNC(=O)C(NC(=O)CNC(=O)c1ccccc1)c1ccc(C)cc1` (stereo not given) were, in that order, 0% and 1.25% (inactive).
In the case of `CCOc1ccc(NC(=O)CCS(=O)(=O)c2ccc3c(c2)CCCN3C(=O)CC)cc1`, the growth inhibition is 13.5% under setting [1] and 10.8% (inactive) (S. cerevisiae wild-type growth).
For `COC(=O)Nc1ncc(CN2CCCCC2)s1` the same measures were 6.45% and -0.8% (inactive).
For `Cc1ccc(S(=O)(=O)N(c2cccc(C)c2)C2CCS(=O)(=O)C2)cc1` (stereo not given) the same measures were 0% and 8.71% (inactive).
Take `CC(C)C[C@@H](N)c1nnc(SCC(=O)c2ccc(Cl)cc2)o1`: the growth inhibition by setting is: under setting [1], -4.76%; (S. cerevisiae wild-type growth) -22.1% (inactive).
With `Cc1ccc(C2C(C#N)C(C#N)N3CCCN23)cc1` (stereo not given), the growth inhibition is 13% under setting [1] and -7.5% (inactive) (S. cerevisiae wild-type growth).
The like results for `CCC(=NC1CC(C)(C)NC(C)(C)C1)C1=C(O)CC(C)(C)CC1=O` were, in that order, 14.8% and 23.3% (inactive).
For the molecule `Cc1cc(-c2ccccc2)nc(N2CCC(C(=O)NC34CC5CC(CC(C5)C3)C4)CC2)n1`, the growth inhibition is -19.1% under setting [1] and 2.16% (inactive) (S. cerevisiae wild-type growth).
For `CC1(C)NC(=O)N(CCCCSc2ccc(Cl)cc2)C1=O` the same measures were 15.6% and 21.2% (inactive).
Turning to `COc1ccc(N2CCN(Cc3ccc(Br)s3)CC2)cc1`, the growth inhibition runs as follows: under setting [1], 10%; (S. cerevisiae wild-type growth) 16.1% (inactive).
In the case of `O=C(Cn1cnc2ccccc2c1=O)NCC1COc2ccccc2O1` (stereo not given), the growth inhibition under setting [1] is 10.9% and the growth inhibition (S. cerevisiae wild-type growth) is 3.57% (inactive).
The like results for `C=CCn1c(SCc2c(C(=O)OC)sc(N)c2C(=O)OC)nnc1-c1ccc(Cl)cc1` were, in that order, 6.98% and -10.3% (inactive).
Consider `O=C(C1CCC(C(=O)N2CCCC2)CC1)N1CCCC1` (stereo not given), for which the growth inhibition was -12.9% under setting [1] and -0.38% (inactive) (S. cerevisiae wild-type growth).
The like results for `Cc1cc(=O)[nH]c(SCc2cccc(F)c2)n1` were, in that order, 0% and 10.8% (inactive).
Consider `COc1cccc2c1OCC1COc3c(c(=O)n(C)c(=O)n3C)C21` (stereo not given), for which the growth inhibition was 8.33% under setting [1] and 14.8% (inactive) (S. cerevisiae wild-type growth).
Consider `CC(C)(C)N1CC(c2nc3ccccc3n2Cc2ccc(F)cc2)CC1=O` (stereo not given), for which the growth inhibition runs as follows: under setting [1], 20%; (S. cerevisiae wild-type growth) 5% (inactive).
For `CC/S(CC1CC1(Cl)Cl)=N\S(=O)(=O)c1ccc(C)cc1` (stereo not given) the same measures were 25.5% and 20.7% (inactive).
The like results for `O=S1(=O)C=C(SCCN2CCCC2)c2ccccc21` were, in that order, 13.5% and 27.4% (inactive).
The like results for `Cc1ccc(N2C(=O)CC(Sc3ncn[nH]3)C2=O)cc1` (stereo not given) were, in that order, 23.8% and 1.62% (inactive).
In the case of `COc1cccc(N2CC(C(=O)Nc3c(C)cccc3C)CC2=O)c1` (stereo not given), the growth inhibition is, setting by setting: under setting [1], -17.4%; (S. cerevisiae wild-type growth) -10.6% (inactive).
The like results for `COc1ccc(NC(=O)COC(=O)Cn2c(C)nc3ccccc32)cc1OC` were, in that order, -9.52% and -7.04% (inactive).
The like results for `O=c1[nH]nc(CSCc2ccccc2Cl)[nH]1` were, in that order, -3.13% and -3.79% (inactive).
The like results for `CCOC(=O)c1cc2c(ccn2C)n1CC(=O)N1CCC(C)CC1` were, in that order, 4.55% and -20.7% (inactive).
Regarding `COc1cccc2cc(C(=O)N3CCN(C(=O)c4ccccc4)CC3)c(=O)oc12`, the growth inhibition by setting is: under setting [1], 9.38%; (S. cerevisiae wild-type growth) 8.28% (inactive).
The like results for `O=S(=O)(NCCOc1cccc2cccnc12)c1ccc(F)cc1` were, in that order, 0% and -11.7% (inactive).
The like results for `COc1ccc(N2CCN(C(=O)CCc3nc(-c4ccc(C)cc4)no3)CC2)cc1` were, in that order, 5% and 10% (inactive).
The like results for `Cc1[nH][nH]c(=O)c1N=Nc1ccccc1` were, in that order, 8.33% and 25.8% (inactive).
Turning to `COc1ccc(S(=O)(=O)NCc2ccc(C(=O)N(C)Cc3ccco3)cc2)cc1`, the growth inhibition is, setting by setting: under setting [1], 6.06%; (S. cerevisiae wild-type growth) -4.07% (inactive).
The like results for `Cc1nnc(SCC(=O)Nc2ncc3c(n2)CC(C)(C)CC3=O)s1` were, in that order, 10.3% and 35% (inactive).
